Measurements reported in ChEMBL document CHEMBL3244351, “Aroyl- and arylisoquinolineacetic acids as antiinflammatory agents” (1978).
The source made the active and inactive calls. No cut-off for these calls is given here.

Legend:
[1] = system: Rattus norvegicus; assay: Antiinflammatory activity in carrageenan-induced rat assessed as efficacy ratio for reduction in pleural effusion at 316 mg/kg, po after 5 hrs by Evans blue assay relative to control; assay type: functional
Outline: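 Rats given 316 mg/kg orally (two rats), then intrapleural injection of 5 mL 0.075% Evans blue/0.5% carrageenan type 7. Pleural effusion volume measured at 5 h. Efficacy ratio is control effusion volume divided by treated effusion volume, judged by sequential analysis; a ratio ≥1.30 counts as active.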

[2] = system: Rattus norvegicus; assay: Antiinflammatory activity in Evans blue carrageenan-induced pleural effusion rat model assessed as decrease in volume of pleural fluid at 100 mg/kg relative to control
[3] = system: Rattus norvegicus; assay: Antiinflammatory activity in adjuvant-induced arthritic rat chronic inflammation model assessed as […] at 31.6 mg/kg; assay type: functional, organism-based; parameters: dose 31.6 mg/kg

SMILES | T/C [1] | Activity [2] | Activity [3]
NC(=O)Cc1cc2ccccc2c(C(=O)c2ccccc2)n1 | 0.9 | inactive | 
NC(=O)Cc1cc2ccccc2c(-c2ccc(Cl)cc2)n1 |  | 22% | inactive
O=C(O)c1ccc2ccccc2c1 [BETA-NAPHTOIC ACID] | 1.13 | inactive | 
Br.CCOC(=O)c1cc2ccccc2cn1 | 1.97 | 1% | 
Br.O=C(c1ccccc1)c1ccccn1 | 1.23 | inactive | 
O=C(O)c1cc2ccccc2c(-c2ccccc2)n1 | 1.26 | inactive | 
Br.Cc1cc2ccccc2c(C(=O)c2ccccc2)n1 | 0.93 | inactive | 
CCOC(=O)c1nc(-c2ccccc2)c2ccccc2c1OC(C)=O | 1.06 | inactive | 
NC(=O)Cc1cc2ccccc2c(-c2ccccc2)n1 | 1.33 | 14% | 
O=C(O)c1cc2ccccc2c(C(=O)c2ccccc2)n1 | 1.28 |  | 
Br.CCOC(=O)Cc1cc2ccccc2cn1 | 1.2 |  | 
CCCCC1C(=O)N(c2ccccc2)N(c2ccccc2)C1=O |  |  | Active
NC(=O)Cc1cnc(-c2ccccc2)c2ccccc12 |  | 9% | 
Br.O=C(c1ccccc1)c1nccc2ccccc12 | 0.83 | inactive | 
